# Active and inactive are the calls of the source. No cut-off for these calls is given here.
# Test system: not listed separately
# Assay: Dark toxicity in human HeLa cells assessed as reduction in cell viability after 48 hrs by MTT assay
# Assay type: cell-based
# Conditions: not given
row,Compound,IC50
1,COc1ccc(-c2cc3c(s2)c2sc(-c4ccc(/C=C(\C#N)C(=O)O)s4)cc2n3C(C)(C)C)cc1,43.4 µM
2,COc1ccc(-c2cc3c(s2)c2sc(-c4ccc(/C=C5\SC(=S)N(CC(=O)O)C5=O)s4)cc2n3C(C)(C)C)cc1,63.9 µM
3,CN(C)c1ccc(-c2cc3c(s2)c2sc(-c4ccc(C=O)s4)cc2n3C(C)(C)C)cc1,> 10 µM
4,CC(C)(C)n1c2cc(-c3ccc(N(c4ccccc4)c4ccccc4)cc3)sc2c2sc(-c3ccc(/C=C4\SC(=S)N(CC(=O)O)C4=O)s3)cc21,60.2 µM
5,CC(C)(C)n1c2cc(-c3ccc(N(c4ccccc4)c4ccccc4)cc3)sc2c2sc(-c3ccc(C=O)s3)cc21,67 µM
6,COc1ccc(-c2cc3c(s2)c2sc(-c4ccc(/C=C5\C(=O)N(CCO)C(=O)C(C#N)=C5C)s4)cc2n3C(C)(C)C)cc1,60 µM
7,N#C/C(=C\c1ccc(-c2ccc(-c3ccc(N(c4ccccc4)c4ccccc4)cc3)s2)s1)C(=O)O,21.9 µM
8,C=CC1=C(C)c2cc3[nH]c(cc4nc(cc5[nH]c(cc1n2)c(C)c5C=C)C(C)=C4CCC(=O)O)c(CCC(=O)O)c3C,12.5 µM
9,COc1ccc(-c2cc3c(s2)c2sc(-c4ccc(/C=C(\C#N)C(N)=O)s4)cc2n3C(C)(C)C)cc1,15.7 µM
10,COc1ccc(-c2cc3c(s2)c2sc(-c4ccc(C=O)s4)cc2n3C(C)(C)C)cc1,68.6 µM
11,CC(C)(C)n1c2cc(-c3ccc(N(c4ccccc4)c4ccccc4)cc3)sc2c2sc(-c3ccc(/C=C(\C#N)C(=O)O)s3)cc21,> 100 µM
12,CN(C)c1ccc(-c2cc3c(s2)c2sc(-c4ccc(/C=C(\C#N)C(=O)O)s4)cc2n3C(C)(C)C)cc1,15.5 µM
13,CCCCN1C(=O)C(=C/C=C/C=C2\Oc3ccccc3N2CCCS(=O)(=O)O)C(=O)N(CCCC)C1=S,> 100 µM
14,CN(C)c1ccc(-c2cc3c(s2)c2sc(-c4ccc(/C=C5\SC(=S)N(CC(=O)O)C5=O)s4)cc2n3C(C)(C)C)cc1,> 100 µM
15,CN(C)c1ccc(-c2cc3c(s2)c2sc(-c4ccc(/C=C(\C#N)C(N)=O)s4)cc2n3C(C)(C)C)cc1,54 µM
16,CC(C)(C)n1c2cc(-c3ccc(N(c4ccccc4)c4ccccc4)cc3)sc2c2sc(-c3ccc(/C=C(\C#N)C(N)=O)s3)cc21,> 100 µM

# Test system: HeLa
# Assay: Phototoxicity in human HeLa cells assessed as reduction in cell viability preincubated for 1 hr followed by LED light irradiation for 15 mins measured after 48 hrs by MTT assay
# Assay type: functional, cell-based
# Conditions: light or radiation study
# Outline: (§1)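 HeLa cells were treated with the sensitizer and photo-irradiated. IC50 is the sensitizer concentration that reduced viability by 50%, read from semi-logarithmic dose-response plots.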
row,Compound,IC50
1,COc1ccc(-c2cc3c(s2)c2sc(-c4ccc(/C=C(\C#N)C(=O)O)s4)cc2n3C(C)(C)C)cc1,0.19 µM
2,COc1ccc(-c2cc3c(s2)c2sc(-c4ccc(/C=C5\SC(=S)N(CC(=O)O)C5=O)s4)cc2n3C(C)(C)C)cc1,5.7 µM
3,CN(C)c1ccc(-c2cc3c(s2)c2sc(-c4ccc(C=O)s4)cc2n3C(C)(C)C)cc1,2.5 µM
4,CC(C)(C)n1c2cc(-c3ccc(N(c4ccccc4)c4ccccc4)cc3)sc2c2sc(-c3ccc(/C=C4\SC(=S)N(CC(=O)O)C4=O)s3)cc21,17.1 µM
5,CC(C)(C)n1c2cc(-c3ccc(N(c4ccccc4)c4ccccc4)cc3)sc2c2sc(-c3ccc(C=O)s3)cc21,45 µM
6,COc1ccc(-c2cc3c(s2)c2sc(-c4ccc(/C=C5\C(=O)N(CCO)C(=O)C(C#N)=C5C)s4)cc2n3C(C)(C)C)cc1,15.9 µM
7,N#C/C(=C\c1ccc(-c2ccc(-c3ccc(N(c4ccccc4)c4ccccc4)cc3)s2)s1)C(=O)O,0.21 µM
8,C=CC1=C(C)c2cc3[nH]c(cc4nc(cc5[nH]c(cc1n2)c(C)c5C=C)C(C)=C4CCC(=O)O)c(CCC(=O)O)c3C,0.75 µM
9,COc1ccc(-c2cc3c(s2)c2sc(-c4ccc(/C=C(\C#N)C(N)=O)s4)cc2n3C(C)(C)C)cc1,0.56 µM
10,COc1ccc(-c2cc3c(s2)c2sc(-c4ccc(C=O)s4)cc2n3C(C)(C)C)cc1,3.8 µM
11,CC(C)(C)n1c2cc(-c3ccc(N(c4ccccc4)c4ccccc4)cc3)sc2c2sc(-c3ccc(/C=C(\C#N)C(=O)O)s3)cc21,> 100 µM
12,CN(C)c1ccc(-c2cc3c(s2)c2sc(-c4ccc(/C=C(\C#N)C(=O)O)s4)cc2n3C(C)(C)C)cc1,0.6 µM
13,CCCCN1C(=O)C(=C/C=C/C=C2\Oc3ccccc3N2CCCS(=O)(=O)O)C(=O)N(CCCC)C1=S,16 µM
14,CN(C)c1ccc(-c2cc3c(s2)c2sc(-c4ccc(/C=C5\SC(=S)N(CC(=O)O)C5=O)s4)cc2n3C(C)(C)C)cc1,12.1 µM
15,CN(C)c1ccc(-c2cc3c(s2)c2sc(-c4ccc(/C=C(\C#N)C(N)=O)s4)cc2n3C(C)(C)C)cc1,5 µM
16,CC(C)(C)n1c2cc(-c3ccc(N(c4ccccc4)c4ccccc4)cc3)sc2c2sc(-c3ccc(/C=C(\C#N)C(N)=O)s3)cc21,> 100 µM

# Test system: HeLa
# Assay: Phototoxicity in human HeLa cells assessed as reduction in cell viability preincubated for 1 hr followed by LED light irradiation for 60 mins measured after 48 hrs by MTT assay
# Assay type: functional, cell-based
# Conditions: light or radiation study
# Outline: as §1
row,Compound,IC50
1,COc1ccc(-c2cc3c(s2)c2sc(-c4ccc(/C=C(\C#N)C(=O)O)s4)cc2n3C(C)(C)C)cc1,0.063 µM

# Test system: HEK293
# Assay: Phototoxicity in HEK293 cells assessed as reduction in cell viability preincubated for 1 hr followed by LED light irradiation for 15 mins measured after 48 hrs by MTT assay
# Assay type: functional, cell-based
# Conditions: Homo sapiens, HEK293, light or radiation study
row,Compound,IC50
1,COc1ccc(-c2cc3c(s2)c2sc(-c4ccc(/C=C(\C#N)C(=O)O)s4)cc2n3C(C)(C)C)cc1,0.043 µM
2,N#C/C(=C\c1ccc(-c2ccc(-c3ccc(N(c4ccccc4)c4ccccc4)cc3)s2)s1)C(=O)O,0.16 µM

# Test system: not listed separately
# Assay: Dark toxicity in HEK293 cells assessed as reduction in cell viability measured after 48 hrs by MTT assay
# Assay type: cell-based
# Conditions: human
row,Compound,IC50 at 48 h
1,COc1ccc(-c2cc3c(s2)c2sc(-c4ccc(/C=C(\C#N)C(=O)O)s4)cc2n3C(C)(C)C)cc1,> 10 µM
2,N#C/C(=C\c1ccc(-c2ccc(-c3ccc(N(c4ccccc4)c4ccccc4)cc3)s2)s1)C(=O)O,> 10 µM

# Test system: not listed separately
# Assay: Dark toxicity in HEK293 cells assessed as inhibition of cell viability at 10 uM measured after 48 hrs by MTT assay relative to control
# Assay type: cell-based
# Conditions: human, read-out: INH
row,Compound,"cytotoxicity at 48 h, 10 µM"
1,COc1ccc(-c2cc3c(s2)c2sc(-c4ccc(/C=C(\C#N)C(=O)O)s4)cc2n3C(C)(C)C)cc1,7%
2,N#C/C(=C\c1ccc(-c2ccc(-c3ccc(N(c4ccccc4)c4ccccc4)cc3)s2)s1)C(=O)O,32%

# Test system: not listed separately
# Assay: Induction of oxidative damage to human serum albumin assessed as oxidation of tryptophan residue at 10 uM after 15 to 45 mins by fluorescence assay
# Assay type: functional
# Conditions: not given
# Outline: (§2)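 Sensitizer (10 µM) and HSA (20 µM) in PBS were irradiated with white LED light (420–750 nm, 8.0 ± 0.5 mW/cm2). Photo-oxidation of HSA's single tryptophan was followed as the loss of its intrinsic fluorescence at around 350 nm.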
row,Compound,Activity
1,COc1ccc(-c2cc3c(s2)c2sc(-c4ccc(/C=C(\C#N)C(=O)O)s4)cc2n3C(C)(C)C)cc1,Active
2,COc1ccc(-c2cc3c(s2)c2sc(-c4ccc(/C=C5\SC(=S)N(CC(=O)O)C5=O)s4)cc2n3C(C)(C)C)cc1,inactive
3,CN(C)c1ccc(-c2cc3c(s2)c2sc(-c4ccc(C=O)s4)cc2n3C(C)(C)C)cc1,inactive
4,CC(C)(C)n1c2cc(-c3ccc(N(c4ccccc4)c4ccccc4)cc3)sc2c2sc(-c3ccc(/C=C4\SC(=S)N(CC(=O)O)C4=O)s3)cc21,inactive
5,CC(C)(C)n1c2cc(-c3ccc(N(c4ccccc4)c4ccccc4)cc3)sc2c2sc(-c3ccc(C=O)s3)cc21,inactive
6,COc1ccc(-c2cc3c(s2)c2sc(-c4ccc(/C=C(\C#N)C(N)=O)s4)cc2n3C(C)(C)C)cc1,Active
7,COc1ccc(-c2cc3c(s2)c2sc(-c4ccc(C=O)s4)cc2n3C(C)(C)C)cc1,inactive
8,CC(C)(C)n1c2cc(-c3ccc(N(c4ccccc4)c4ccccc4)cc3)sc2c2sc(-c3ccc(/C=C(\C#N)C(=O)O)s3)cc21,inactive
9,CN(C)c1ccc(-c2cc3c(s2)c2sc(-c4ccc(/C=C(\C#N)C(=O)O)s4)cc2n3C(C)(C)C)cc1,Active
10,CN(C)c1ccc(-c2cc3c(s2)c2sc(-c4ccc(/C=C5\SC(=S)N(CC(=O)O)C5=O)s4)cc2n3C(C)(C)C)cc1,inactive
11,CN(C)c1ccc(-c2cc3c(s2)c2sc(-c4ccc(/C=C(\C#N)C(N)=O)s4)cc2n3C(C)(C)C)cc1,inactive
12,CC(C)(C)n1c2cc(-c3ccc(N(c4ccccc4)c4ccccc4)cc3)sc2c2sc(-c3ccc(/C=C(\C#N)C(N)=O)s3)cc21,inactive

# Test system: not listed separately
# Assay: Induction of oxidative damage to human serum albumin assessed as oxidation of tryptophan residue at 10 uM after 15 to 45 mins in presence of ROS quencher L-ascorbic acid by fluorescence assay
# Assay type: functional
# Conditions: not given
# Outline: as §2
row,Compound,Activity
1,COc1ccc(-c2cc3c(s2)c2sc(-c4ccc(/C=C(\C#N)C(=O)O)s4)cc2n3C(C)(C)C)cc1,Active

# Test system: not listed separately
# Assay: Drug uptake in cytoplasm of human HeLa cells at 10 uM after 1 hr by Hoechst 33342 staining based confocal microscopic method
# Assay type: ADME, subcellular
# Conditions: not given
row,Compound,Drug uptake
1,COc1ccc(-c2cc3c(s2)c2sc(-c4ccc(/C=C(\C#N)C(=O)O)s4)cc2n3C(C)(C)C)cc1,Active

# Test system: not listed separately
# Assay: Drug uptake in nucleus of human HeLa cells at 10 uM after 1 hr by Hoechst 33342 staining based confocal microscopic method
# Assay type: ADME, subcellular
# Conditions: not given
row,Compound,Drug uptake
1,COc1ccc(-c2cc3c(s2)c2sc(-c4ccc(/C=C(\C#N)C(=O)O)s4)cc2n3C(C)(C)C)cc1,Active
